Results from ChEMBL document CHEMBL2169806, “Design, synthesis, and pharmacological evaluation of N-acylhydrazones and novel conformationally constrained compounds as selective and potent orally active phosphodiesterase-4 inhibitors” (J Med Chem, 2012).
Calls of active or inactive are those of the source. No cut-off for these calls is given here.

Columns and labels:
[1] = biological target: 3',5'-cyclic-AMP phosphodiesterase 4D (Homo sapiens, UniProt Q08499); experiment: Inhibition of human recombinant PDE4D
[2] = biological target: 3',5'-cyclic-AMP phosphodiesterase 4C (Homo sapiens, UniProt Q08493); experiment: Inhibition of human recombinant PDE4C
[3] = biological target: 3',5'-cyclic-AMP phosphodiesterase 4A (Homo sapiens, UniProt P27815); experiment: Inhibition of human recombinant PDE4A
[4] = biological target: 3',5'-cyclic-AMP phosphodiesterase 4B (Homo sapiens, UniProt Q07343); experiment: Inhibition of human recombinant PDE4B
[5] = organism: Bos taurus; experiment: Inhibition of bovine PDE4 using [3H]cAMP as substrate at 10 uM
How it was run: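 Enzyme was PDE4 isolated from the media layer of bovine aorta, run in the two-step activity assay at 1 μM cAMP.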

[6] = tested on: Mus musculus; experiment: Antiinflammatory activity in A/J mouse assessed as inhibition of LPS-induced airway resistance provoked by methacholine at 100 umol/kg, po administered 1 hr prior to LPS-challenge measured after 18 hrs relative to vehicle-treated control; assay type: functional
[7] = tested on: Mus musculus; experiment: Antiinflammatory activity in A/J mouse lung assessed as inhibition of LPS-induced TNFalpha production at 100 umol/kg, po administered 1 hr prior to LPS-challenge measured after 18 hrs relative to vehicle-treated control; assay type: functional
[8] = tested on: PBMC; experiment: Antiinflammatory activity in human PBMC assessed as inhibition of LPS-induced TNFalpha production at 10 uM after 24 hrs by ELISA relative to control; assay type: functional
[9] = tested on: PBMC; experiment: Antiinflammatory activity in human PBMC assessed as inhibition of LPS-induced TNFalpha production after 24 hrs by ELISA; assay type: functional, cell-based
[10] = Inhibition of bovine PDE3 using [3H]cAMP as substrate; set-up: species or system Bos taurus
[11] = Inhibition of PDE6 at 10 uM
[12] = organism: Bos taurus; experiment: Inhibition of bovine PDE5 using […] as substrate at 10 uM
[13] = tested on: Mus musculus; experiment: Antiinflammatory activity in A/J mouse assessed as inhibition of leukocyte accumulation in bronchoalveolar space at 100 umol/kg, po administered 1 hr prior to LPS-challenge measured after 18 hrs relative to vehicle-treated control; assay type: functional; details: Lung
[14] = organism: Bos taurus; experiment: Inhibition of bovine PDE1 using [3H]cAMP as substrate at 10 uM
[15] = tested on: Mus musculus; experiment: Antiinflammatory activity in A/J mouse assessed as inhibition of LPS-induced airway elastance provoked by methacholine at 100 umol/kg, po administered 1 hr prior to LPS-challenge measured after 18 hrs relative to vehicle-treated control; assay type: functional
[16] = tested on: Mus musculus; experiment: Antiinflammatory activity in A/J mouse assessed as inhibition of neutrophil accumulation in bronchoalveolar space at 100 umol/kg, po administered 1 hr prior to LPS-challenge measured after 18 hrs relative to vehicle-treated control; assay type: functional; details: Lung
[17] = Inhibition of bovine PDE4 using [3H]cAMP as substrate; set-up: species or system Bos taurus
[18] = tested on: Mus musculus; experiment: Antiinflammatory activity in A/J mouse lung assessed as inhibition of LPS-induced IL6 production at 100 umol/kg, po administered 1 hr prior to LPS-challenge measured after 18 hrs relative to vehicle-treated control; assay type: functional
[19] = biological target: T1, cGMP-dependent 3',5'-cyclic phosphodiesterase (Homo sapiens, UniProt O00408); experiment: Inhibition of human PDE2 using [3H]cAMP as substrate
[20] = Inhibition of bovine PDE5 using […] as substrate; set-up: species or system Bos taurus
[21] = biological target: T1, cGMP-dependent 3',5'-cyclic phosphodiesterase; experiment: Inhibition of human PDE2 using [3H]cAMP as substrate at 10 uM
[22] = tested on: Mus musculus; experiment: Proemetic activity in A/J mouse assessed as reversal of xylazine/katamine-induced anesthesia at 30 to 200 umol/kg, sc administered 30 mins prior xylazine/ketamine-administration; assay type: ADME, organism-based; details: in vivo, 0.5 h
[23] = organism: Bos taurus; experiment: Inhibition of bovine PDE3 using [3H]cAMP as substrate at 10 uM
[24] = Inhibition of PDE6
[25] = tested on: Mus musculus; experiment: Antiinflammatory activity in A/J mouse lung assessed as inhibition of LPS-induced IL6 production at 45 umol/kg, po administered 1 hr prior to LPS-challenge measured after 18 hrs relative to vehicle-treated control; assay type: functional
[26] = tested on: Mus musculus; experiment: Antiinflammatory activity in A/J mouse assessed as inhibition of mononuclear cell accumulation in bronchoalveolar space at 45 umol/kg, po administered 1 hr prior to LPS-challenge measured after 18 hrs relative to vehicle-treated control; assay type: functional, organism-based; details: Lung
[27] = tested on: Mus musculus; experiment: Antiinflammatory activity in A/J mouse assessed as inhibition of LPS-induced airway elastance provoked by methacholine at 45 umol/kg, po administered 1 hr prior to LPS-challenge measured after 18 hrs relative to vehicle-treated control; assay type: functional
[28] = tested on: Mus musculus; experiment: Antiinflammatory activity in A/J mouse assessed as inhibition of LPS-induced airway resistance provoked by methacholine at 45 umol/kg, po administered 1 hr prior to LPS-challenge measured after 18 hrs relative to vehicle-treated control; assay type: functional
[29] = tested on: Mus musculus; experiment: Antiinflammatory activity in A/J mouse assessed as inhibition of eosinophils accumulation in bronchoalveolar space at 45 umol/kg, po administered 1 hr prior to LPS-challenge measured after 18 hrs relative to vehicle-treated control; assay type: functional, organism-based; details: Lung
[30] = tested on: Mus musculus; experiment: Antiinflammatory activity in A/J mouse lung assessed as inhibition of LPS-induced TNFalpha production at 45 umol/kg, po administered 1 hr prior to LPS-challenge measured after 18 hrs relative to vehicle-treated control; assay type: functional
[31] = tested on: Mus musculus; experiment: Proemetic activity in A/J mouse assessed as reversal of xylazine/katamine-induced anesthesia at 1 to 50 umol/kg, sc administered 30 mins prior xylazine/ketamine-administration; assay type: ADME, organism-based; details: in vivo, 0.5 h
[32] = tested on: Mus musculus; experiment: Antiinflammatory activity in A/J mouse assessed as inhibition of neutrophil accumulation in bronchoalveolar space at 45 umol/kg, po administered 1 hr prior to LPS-challenge measured after 18 hrs relative to vehicle-treated control; assay type: functional; details: Lung
[33] = tested on: Mus musculus; experiment: Antiinflammatory activity in A/J mouse assessed as inhibition of leukocyte accumulation in bronchoalveolar space at 45 umol/kg, po administered 1 hr prior to LPS-challenge measured after 18 hrs relative to vehicle-treated control; assay type: functional; details: Lung
[34] = tested on: Mus musculus; experiment: Antiinflammatory activity in A/J mouse assessed as inhibition of LPS-induced airway elastance provoked by methacholine at 3 mg/kg, po administered 1 hr prior to LPS-challenge measured after 18 hrs relative to vehicle-treated control; assay type: functional
[35] = tested on: Mus musculus; experiment: Antiinflammatory activity in A/J mouse assessed as inhibition of neutrophil accumulation in bronchoalveolar space at 3 mg/kg, po administered 1 hr prior to LPS-challenge measured after 18 hrs relative to vehicle-treated control; assay type: functional; details: Lung
[36] = tested on: Mus musculus; experiment: Antiinflammatory activity in A/J mouse assessed as inhibition of LPS-induced airway resistance provoked by methacholine at 3 mg/kg, po administered 1 hr prior to LPS-challenge measured after 18 hrs relative to vehicle-treated control; assay type: functional

Sequence of 3',5'-cyclic-AMP phosphodiesterase 4B (Q07343 whole entry): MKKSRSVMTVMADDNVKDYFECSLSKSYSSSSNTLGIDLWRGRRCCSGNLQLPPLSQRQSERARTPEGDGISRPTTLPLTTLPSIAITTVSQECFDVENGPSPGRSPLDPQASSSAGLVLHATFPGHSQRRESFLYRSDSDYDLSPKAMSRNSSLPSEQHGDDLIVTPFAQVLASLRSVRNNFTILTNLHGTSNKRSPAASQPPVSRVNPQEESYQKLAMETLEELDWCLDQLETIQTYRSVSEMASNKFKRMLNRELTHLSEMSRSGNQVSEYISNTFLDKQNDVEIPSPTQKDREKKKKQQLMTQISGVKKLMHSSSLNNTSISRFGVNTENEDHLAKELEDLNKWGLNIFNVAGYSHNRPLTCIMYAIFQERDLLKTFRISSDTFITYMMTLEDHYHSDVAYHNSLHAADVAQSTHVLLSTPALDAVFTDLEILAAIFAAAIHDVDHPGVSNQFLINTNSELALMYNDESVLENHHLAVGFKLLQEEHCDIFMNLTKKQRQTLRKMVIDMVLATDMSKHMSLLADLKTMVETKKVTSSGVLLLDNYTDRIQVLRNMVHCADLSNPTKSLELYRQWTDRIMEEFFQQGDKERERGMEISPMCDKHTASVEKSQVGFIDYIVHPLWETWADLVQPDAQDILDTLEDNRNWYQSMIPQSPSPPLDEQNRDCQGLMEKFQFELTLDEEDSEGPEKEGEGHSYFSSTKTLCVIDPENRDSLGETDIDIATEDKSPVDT
Sequence of 3',5'-cyclic-AMP phosphodiesterase 4C (Q08493 whole entry): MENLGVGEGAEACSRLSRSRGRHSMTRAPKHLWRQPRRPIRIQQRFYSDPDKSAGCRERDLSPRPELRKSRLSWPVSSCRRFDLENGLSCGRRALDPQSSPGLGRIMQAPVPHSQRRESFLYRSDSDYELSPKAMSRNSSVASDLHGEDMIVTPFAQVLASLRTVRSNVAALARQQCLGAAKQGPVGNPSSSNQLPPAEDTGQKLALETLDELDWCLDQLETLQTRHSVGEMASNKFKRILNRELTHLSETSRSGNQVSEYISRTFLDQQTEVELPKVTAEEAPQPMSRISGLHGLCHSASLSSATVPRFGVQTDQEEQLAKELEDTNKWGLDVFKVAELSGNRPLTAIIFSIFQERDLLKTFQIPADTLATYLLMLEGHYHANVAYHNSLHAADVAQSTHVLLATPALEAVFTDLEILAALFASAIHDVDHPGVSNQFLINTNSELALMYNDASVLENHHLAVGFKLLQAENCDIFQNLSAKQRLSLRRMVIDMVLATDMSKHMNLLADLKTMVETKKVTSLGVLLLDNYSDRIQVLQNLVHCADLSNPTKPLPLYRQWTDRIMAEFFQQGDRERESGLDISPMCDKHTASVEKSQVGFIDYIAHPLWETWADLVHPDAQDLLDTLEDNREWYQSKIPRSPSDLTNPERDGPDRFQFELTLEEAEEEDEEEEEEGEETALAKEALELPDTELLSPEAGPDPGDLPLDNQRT
T1 sequence (O00408 whole entry): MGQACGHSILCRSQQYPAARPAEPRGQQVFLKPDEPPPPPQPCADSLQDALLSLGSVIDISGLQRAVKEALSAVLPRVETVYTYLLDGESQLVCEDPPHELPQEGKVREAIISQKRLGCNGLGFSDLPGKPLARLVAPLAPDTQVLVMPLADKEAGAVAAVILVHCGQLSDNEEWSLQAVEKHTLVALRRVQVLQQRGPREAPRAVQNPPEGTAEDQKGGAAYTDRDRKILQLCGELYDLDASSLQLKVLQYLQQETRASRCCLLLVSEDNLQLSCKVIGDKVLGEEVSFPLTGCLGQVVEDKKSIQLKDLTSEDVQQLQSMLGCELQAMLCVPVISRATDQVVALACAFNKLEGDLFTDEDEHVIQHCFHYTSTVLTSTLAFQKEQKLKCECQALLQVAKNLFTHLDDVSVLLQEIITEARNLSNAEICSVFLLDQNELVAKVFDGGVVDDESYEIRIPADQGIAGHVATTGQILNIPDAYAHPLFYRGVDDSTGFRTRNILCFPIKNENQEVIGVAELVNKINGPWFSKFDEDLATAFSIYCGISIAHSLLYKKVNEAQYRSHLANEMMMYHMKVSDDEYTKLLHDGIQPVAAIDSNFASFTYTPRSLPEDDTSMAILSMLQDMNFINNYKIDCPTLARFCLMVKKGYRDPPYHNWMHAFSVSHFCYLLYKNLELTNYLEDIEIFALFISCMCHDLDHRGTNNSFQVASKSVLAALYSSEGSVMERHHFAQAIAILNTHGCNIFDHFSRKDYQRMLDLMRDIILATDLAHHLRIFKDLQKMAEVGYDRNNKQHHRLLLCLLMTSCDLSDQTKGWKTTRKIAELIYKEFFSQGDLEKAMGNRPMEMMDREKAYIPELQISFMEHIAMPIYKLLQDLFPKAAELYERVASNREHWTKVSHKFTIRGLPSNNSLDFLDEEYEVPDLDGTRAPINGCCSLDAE
Sequence of 3',5'-cyclic-AMP phosphodiesterase 4A (P27815 whole entry): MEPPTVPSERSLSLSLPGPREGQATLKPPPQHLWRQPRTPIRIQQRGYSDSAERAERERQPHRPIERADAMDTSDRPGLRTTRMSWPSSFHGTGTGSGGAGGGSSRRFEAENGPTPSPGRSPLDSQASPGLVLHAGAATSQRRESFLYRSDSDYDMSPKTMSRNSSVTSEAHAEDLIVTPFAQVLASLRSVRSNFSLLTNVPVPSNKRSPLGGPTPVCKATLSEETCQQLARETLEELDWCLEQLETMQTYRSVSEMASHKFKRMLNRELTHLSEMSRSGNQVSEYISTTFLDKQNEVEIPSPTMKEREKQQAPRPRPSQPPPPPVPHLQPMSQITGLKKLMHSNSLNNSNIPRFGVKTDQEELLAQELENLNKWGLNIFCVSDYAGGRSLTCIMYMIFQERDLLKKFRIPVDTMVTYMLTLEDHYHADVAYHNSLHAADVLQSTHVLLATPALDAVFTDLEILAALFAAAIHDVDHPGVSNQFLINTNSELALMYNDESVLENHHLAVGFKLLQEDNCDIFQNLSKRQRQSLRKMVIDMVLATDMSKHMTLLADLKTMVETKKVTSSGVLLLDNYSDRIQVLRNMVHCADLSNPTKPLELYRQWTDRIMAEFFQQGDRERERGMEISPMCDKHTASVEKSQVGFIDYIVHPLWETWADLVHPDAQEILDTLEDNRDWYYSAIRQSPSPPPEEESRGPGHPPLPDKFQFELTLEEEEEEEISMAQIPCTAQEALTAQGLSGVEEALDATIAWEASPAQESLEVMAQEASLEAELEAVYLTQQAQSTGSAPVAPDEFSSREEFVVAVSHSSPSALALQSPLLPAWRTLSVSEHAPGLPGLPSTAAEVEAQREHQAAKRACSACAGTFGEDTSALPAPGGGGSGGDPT
Sequence of 3',5'-cyclic-AMP phosphodiesterase 4D (Q08499 whole entry): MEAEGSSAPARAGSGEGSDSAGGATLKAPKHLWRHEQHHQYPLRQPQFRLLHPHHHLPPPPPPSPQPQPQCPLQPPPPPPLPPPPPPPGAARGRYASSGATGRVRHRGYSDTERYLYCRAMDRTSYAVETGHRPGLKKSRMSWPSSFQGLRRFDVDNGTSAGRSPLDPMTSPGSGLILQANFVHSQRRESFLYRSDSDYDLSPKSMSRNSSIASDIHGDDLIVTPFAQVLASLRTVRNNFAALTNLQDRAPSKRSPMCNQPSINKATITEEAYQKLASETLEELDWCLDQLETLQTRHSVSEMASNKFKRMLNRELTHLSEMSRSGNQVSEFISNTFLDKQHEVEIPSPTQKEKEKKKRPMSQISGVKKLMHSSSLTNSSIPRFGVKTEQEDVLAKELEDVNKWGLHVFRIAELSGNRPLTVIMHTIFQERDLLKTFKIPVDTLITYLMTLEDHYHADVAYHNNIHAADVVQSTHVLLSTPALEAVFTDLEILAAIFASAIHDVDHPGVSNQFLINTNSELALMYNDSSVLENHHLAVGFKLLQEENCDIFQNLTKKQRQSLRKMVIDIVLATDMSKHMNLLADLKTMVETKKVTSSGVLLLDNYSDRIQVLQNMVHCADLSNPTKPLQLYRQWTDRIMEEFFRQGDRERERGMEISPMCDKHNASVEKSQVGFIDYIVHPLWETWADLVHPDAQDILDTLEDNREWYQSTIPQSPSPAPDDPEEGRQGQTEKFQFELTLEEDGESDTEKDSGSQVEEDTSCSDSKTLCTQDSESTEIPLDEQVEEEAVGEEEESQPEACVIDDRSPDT

Row | SMILES | IC50 [1] [nM] | IC50 [2] [nM] | IC50 [3] [nM] | IC50 [4] [nM] | inhibition [5] [%] | inhibition in vivo at 100 µmol/kg [6] [%] | inhibition in vivo at 100 µmol/kg [7] [%] | inhibition at 10 µM [8] [%] | EC50 [9] [nM] | IC50 [10] [nM] | inhibition [11] [%] | inhibition [12] [%] | inhibition in vivo at 100 µmol/kg [13] [%] | inhibition [14] [%] | inhibition in vivo at 100 µmol/kg [15] [%] | inhibition in vivo at 100 µmol/kg [16] [%] | IC50 [17] [nM] | inhibition in vivo at 100 µmol/kg [18] [%] | inhibition [21] [%] | other results
1 | Clc1ncnc2ccccc12 | 622 | 3690 | 162 | 231 | – | – | – | – | – | – | – | – | – | – | – | – | – | – | – | –
2 | COc1ccc(/C=N/N(C)C(=O)c2ccccc2OC)cc1OC | – | – | – | – | 97.8 | 61 | 100 | 80 | 1590 | 6200 | 11 | 13.9 | 52 | 11 | 59 | 53 | 210 | 99 | – | IC50 [19]: 16800 nM
3 | COc1ccc(C(=O)N(C)/N=C/c2ccc(OC)c(OC)c2)cc1 | 74 | 505 | 159 | 53 | 98.3 | 61 | 51 | 84 | 1450 | 6700 | 35.2 | – | 81 | 25.1 | 62 | 68 | 105 | 45 | 35.5 | IC50 [20]: 150 nM; Activity [22]: Non-toxic
4 | COc1ccc(/C=N/N(C)C(=O)c2ccccc2)cc1OC | 140 | – | – | – | 97.1 | 58 | 46 | 91 | 1750 | 19600 | 31.2 | 22.3 | 73 | 6 | 51 | 68 | – | 53 | 23.5 | –
5 | COc1cccc(C(=O)N(C)/N=C/c2ccc(OC)c(OC)c2)c1 | – | – | – | – | 98.1 | 70 | 75 | 81 | 1270 | 4500 | 39.5 | 29.1 | 73 | 18.5 | 69 | 77 | 290 | 38 | 40.4 | –
6 | COc1ccc(/C=N/N(C)C(=O)c2ccc3c(c2)OCO3)cc1OC | – | – | – | – | 96.3 | 56 | 80 | 90 | 540 | – | 0.6 | 5.1 | 62 | 0 | 64 | 67 | 110 | 92 | 4 | inhibition [23]: 19.4%
7 | COc1ccc(/C=N/N(C)C(=O)c2ccc(OC)c(OC)c2)cc1OC | – | – | – | – | 95.8 | 92 | 74 | 92 | 1180 | 18800 | – | 30.9 | 53 | 38.7 | 79 | 50 | 300 | 65 | 40.8 | IC50 [24]: 17600 nM
8 | COc1ccc(C2CNC(=O)C2)cc1OC1CCCC1 (stereo not drawn) [ROLIPRAM] | – | – | – | – | – | – | – | – | 130 | – | – | – | – | – | – | – | 800 | – | – | inhibition in vivo at 45 µmol/kg [25]: 54%; inhibition [26]: Active; inhibition in vivo at 45 µmol/kg [27]: 96%; inhibition in vivo at 45 µmol/kg [28]: 95%; inhibition [29]: Active; inhibition in vivo at 45 µmol/kg [30]: 69%; Activity [31]: Toxic; inhibition in vivo at 45 µmol/kg [32]: 70%; inhibition in vivo at 45 µmol/kg [33]: 70%
9 | COc1ccc(/C=N/N(C)C(=O)c2ccc(O)cc2)cc1OC | 31 | 206 | 64 | 47 | 98.4 | 36 | 35 | 83 | 520 | 11800 | – | 27.9 | 65 | 28.3 | 61 | 60 | 50 | 6 | 39.3 | IC50 [24]: 9100 nM; Activity [22]: Non-toxic
10 | COc1ccc([C@]2(C#N)CC[C@@H](C(=O)O)CC2)cc1OC1CCCC1 [CILOMILAST] | – | – | – | – | – | – | – | – | – | – | – | – | – | – | – | – | – | – | – | inhibition in vivo at 3 mg/kg [34]: 93%; inhibition in vivo at 3 mg/kg [35]: 43%; inhibition in vivo at 3 mg/kg [36]: 93%
